Test results published in ChEMBL document CHEMBL4706532, “New Seco-DSP derivatives as potent chemosensitizers” (Eur J Med Chem, 2020).

System: HUVEC
Test: Cytotoxicity against human HUVEC cells assessed as reduction in cell viability at 10 uM incubated for 48 hrs by MTT assay
Type: cell-based
Details: not given
Method in brief: (§1)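 Cells plated at 3~5 × 10^3 per well and allowed 24 h before exposure to compound or DMSO (negative control) for 48 h. MTT was added for 4 h, formazan dissolved in DMSO and absorbance read at 490 nm. Inhibition was calculated relative to DMSO and blank.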

Row | SMILES | Activity
1 | CCc1cc(=O)c2ccc(OC(C)C)c(COC(=O)c3cc(OC)c(OC)c(OC)c3)c2o1 | Non-Toxic
2 | CCc1cc(=O)c2ccc(OC)c(COC(=O)Cc3cc(OC)c(OC)c(OC)c3)c2o1 | Non-Toxic
3 | CCc1cc(=O)c2ccc(OC)c(COC(=O)c3ccc(C#N)cc3)c2o1 | Non-Toxic
4 | CCCCCc1ccc(C(=O)OCc2c(OC)ccc3c(=O)cc(CC)oc23)cc1 | Non-Toxic
5 | CCc1cc(=O)c2ccc(OC)c(COC(=O)c3ccc(F)cc3)c2o1 | Non-Toxic
6 | CCc1cc(=O)c2ccc(OC)c(COC(=O)c3cccc(OC)c3)c2o1 | Non-Toxic
7 | CCc1cc(=O)c2ccc(OC)c(COC(=O)/C=C/c3ccccc3)c2o1 | Non-Toxic
8 | CCc1cc(=O)c2ccc(OC)c(COC(=O)/C=C/c3ccc(Cl)cc3)c2o1 | Non-Toxic
9 | CCOc1ccc2c(=O)cc(CC)oc2c1COC(=O)c1cc(OC)c(OC)cc1OC | Non-Toxic
10 | CCc1cc(=O)c2ccc(OC)c(COC(=O)c3cc(OC)c(OC)cc3OC)c2o1 | Non-Toxic
11 | CCc1cc(=O)c2ccc(OC)c(COC(=O)/C=C/c3ccc(OC)cc3)c2o1 | Non-Toxic
12 | CCc1cc(=O)c2ccc(OC)c(COC(=O)c3cccc(N(C)C)c3)c2o1 | Non-Toxic
13 | CCCc1ccc(C(=O)OCc2c(OC)ccc3c(=O)cc(CC)oc23)cc1 | Non-Toxic
14 | CCc1cc(=O)c2ccc(OC)c(COC(=O)c3ccccc3[N+](=O)[O-])c2o1 | Non-Toxic
15 | CCc1cc(=O)c2ccc(OC(C)C)c(COC(=O)/C=C/c3ccccc3)c2o1 | Non-Toxic

System: not listed separately
Test: Cytotoxicity against human HOSEC cells assessed as reduction in cell viability at 10 uM incubated for 48 hrs by MTT assay
Type: cell-based
Details: hose
Method in brief: as §1, with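 “h. A2780/T and KB-VIN were grown in DMEM/F12 with 10% FBS, and HUVEC, HOSEC and T29 in RPMI-1640 with 10% FBS, all at 37 °C under 5% CO₂.” for “h.”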

Row | SMILES | Activity
16 | CCc1cc(=O)c2ccc(OC(C)C)c(COC(=O)c3cc(OC)c(OC)c(OC)c3)c2o1 | Non-Toxic
17 | CCc1cc(=O)c2ccc(OC)c(COC(=O)Cc3cc(OC)c(OC)c(OC)c3)c2o1 | Non-Toxic
18 | CCc1cc(=O)c2ccc(OC)c(COC(=O)c3ccc(C#N)cc3)c2o1 | Toxic
19 | CCCCCc1ccc(C(=O)OCc2c(OC)ccc3c(=O)cc(CC)oc23)cc1 | Non-Toxic
20 | CCc1cc(=O)c2ccc(OC)c(COC(=O)c3ccc(F)cc3)c2o1 | Non-Toxic
21 | CCc1cc(=O)c2ccc(OC)c(COC(=O)c3cccc(OC)c3)c2o1 | Non-Toxic
22 | CCc1cc(=O)c2ccc(OC)c(COC(=O)/C=C/c3ccccc3)c2o1 | Non-Toxic
23 | CCc1cc(=O)c2ccc(OC)c(COC(=O)/C=C/c3ccc(Cl)cc3)c2o1 | Non-Toxic
24 | CCOc1ccc2c(=O)cc(CC)oc2c1COC(=O)c1cc(OC)c(OC)cc1OC | Non-Toxic
25 | CCc1cc(=O)c2ccc(OC)c(COC(=O)c3cc(OC)c(OC)cc3OC)c2o1 | Non-Toxic
26 | CCc1cc(=O)c2ccc(OC)c(COC(=O)/C=C/c3ccc(OC)cc3)c2o1 | Toxic
27 | CCc1cc(=O)c2ccc(OC)c(COC(=O)c3cccc(N(C)C)c3)c2o1 | Non-Toxic
28 | CCCc1ccc(C(=O)OCc2c(OC)ccc3c(=O)cc(CC)oc23)cc1 | Non-Toxic
29 | CCc1cc(=O)c2ccc(OC)c(COC(=O)c3ccccc3[N+](=O)[O-])c2o1 | Non-Toxic
30 | CCc1cc(=O)c2ccc(OC(C)C)c(COC(=O)/C=C/c3ccccc3)c2o1 | Non-Toxic

System: not listed separately
Test: Cytotoxicity against human T29 cells assessed as reduction in cell viability at 10 uM incubated for 48 hrs by MTT assay
Type: cell-based
Details: t29, 48 h
Method in brief: as §1, with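 “h. A2780/T and KB-VIN were grown in DMEM/F12 with 10% FBS, and HUVEC, HOSEC and T29 in RPMI-1640 with 10% FBS, all at 37 °C under 5% CO₂.” for “h.”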

Row | SMILES | Activity
31 | CCc1cc(=O)c2ccc(OC(C)C)c(COC(=O)c3cc(OC)c(OC)c(OC)c3)c2o1 | Non-Toxic
32 | CCc1cc(=O)c2ccc(OC)c(COC(=O)Cc3cc(OC)c(OC)c(OC)c3)c2o1 | Non-Toxic
33 | CCc1cc(=O)c2ccc(OC)c(COC(=O)c3ccc(C#N)cc3)c2o1 | Toxic
34 | CCCCCc1ccc(C(=O)OCc2c(OC)ccc3c(=O)cc(CC)oc23)cc1 | Non-Toxic
35 | CCc1cc(=O)c2ccc(OC)c(COC(=O)c3ccc(F)cc3)c2o1 | Non-Toxic
36 | CCc1cc(=O)c2ccc(OC)c(COC(=O)c3cccc(OC)c3)c2o1 | Non-Toxic
37 | CCc1cc(=O)c2ccc(OC)c(COC(=O)/C=C/c3ccccc3)c2o1 | Non-Toxic
38 | CCc1cc(=O)c2ccc(OC)c(COC(=O)/C=C/c3ccc(Cl)cc3)c2o1 | Non-Toxic
39 | CCOc1ccc2c(=O)cc(CC)oc2c1COC(=O)c1cc(OC)c(OC)cc1OC | Non-Toxic
40 | CCc1cc(=O)c2ccc(OC)c(COC(=O)c3cc(OC)c(OC)cc3OC)c2o1 | Non-Toxic
41 | CCc1cc(=O)c2ccc(OC)c(COC(=O)/C=C/c3ccc(OC)cc3)c2o1 | Toxic
42 | CCc1cc(=O)c2ccc(OC)c(COC(=O)c3cccc(N(C)C)c3)c2o1 | Non-Toxic
43 | CCCc1ccc(C(=O)OCc2c(OC)ccc3c(=O)cc(CC)oc23)cc1 | Non-Toxic
44 | CCc1cc(=O)c2ccc(OC)c(COC(=O)c3ccccc3[N+](=O)[O-])c2o1 | Non-Toxic
45 | CCc1cc(=O)c2ccc(OC(C)C)c(COC(=O)/C=C/c3ccccc3)c2o1 | Non-Toxic

System: A2780/Taxol
Test: Cytotoxicity against human A2780T cells assessed as reduction in cell viability at 10 uM incubated for 48 hrs by MTT assay
Type: cell-based
Details: not given
Method in brief: as §1, with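 “h. A2780/T and KB-VIN were grown in DMEM/F12 with 10% FBS, and HUVEC, HOSEC and T29 in RPMI-1640 with 10% FBS, all at 37 °C under 5% CO₂.” for “h.”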

Row | SMILES | Activity
46 | CCc1cc(=O)c2ccc(OC(C)C)c(COC(=O)c3cc(OC)c(OC)c(OC)c3)c2o1 | Non-Toxic
47 | CCc1cc(=O)c2ccc(OC)c(COC(=O)Cc3cc(OC)c(OC)c(OC)c3)c2o1 | Toxic
48 | CCc1cc(=O)c2ccc(OC)c(COC(=O)c3ccc(C#N)cc3)c2o1 | Non-Toxic
49 | CCCCCc1ccc(C(=O)OCc2c(OC)ccc3c(=O)cc(CC)oc23)cc1 | Non-Toxic
50 | CCc1cc(=O)c2ccc(OC)c(COC(=O)c3ccc(F)cc3)c2o1 | Non-Toxic
51 | CCc1cc(=O)c2ccc(OC)c(COC(=O)c3cccc(OC)c3)c2o1 | Non-Toxic
52 | CCc1cc(=O)c2ccc(OC)c(COC(=O)/C=C/c3ccccc3)c2o1 | Non-Toxic
53 | CCc1cc(=O)c2ccc(OC)c(COC(=O)/C=C/c3ccc(Cl)cc3)c2o1 | Non-Toxic
54 | CCOc1ccc2c(=O)cc(CC)oc2c1COC(=O)c1cc(OC)c(OC)cc1OC | Non-Toxic
55 | CCc1cc(=O)c2ccc(OC)c(COC(=O)c3cc(OC)c(OC)cc3OC)c2o1 | Non-Toxic
56 | CCc1cc(=O)c2ccc(OC)c(COC(=O)/C=C/c3ccc(OC)cc3)c2o1 | Toxic
57 | CCc1cc(=O)c2ccc(OC)c(COC(=O)c3cccc(N(C)C)c3)c2o1 | Non-Toxic
58 | CCCc1ccc(C(=O)OCc2c(OC)ccc3c(=O)cc(CC)oc23)cc1 | Toxic
59 | CCc1cc(=O)c2ccc(OC)c(COC(=O)c3ccccc3[N+](=O)[O-])c2o1 | Non-Toxic
60 | CCc1cc(=O)c2ccc(OC(C)C)c(COC(=O)/C=C/c3ccccc3)c2o1 | Non-Toxic

System: not listed separately
Test: Reversal of multidrug resistance activity in P-gp overexpressing human A2780T cells assessed as potentiation of PTX-induced cytotoxicity by measuring reversal ratio at 10 uM incubated for 48 hrs in presence of paclitaxel by MTT assay
Type: functional, A2780/Taxol
Details: not given
Method in brief: (§2)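 Resistant cells were plated at 3~5 × 10^3 per well, given 24 h, then co-treated with test compound plus a range of anticancer drug concentrations (PTX for A2780/T, VCR for KB-VIN, cisplatin for A2780/CDDP) or DMSO for 48 h. Read-out was by MTT, 4 h at 37 °C, with absorbance at 490 nm. Reversal ratio = IC50 (drug alone) / IC50 (drug with compound).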

Row | SMILES | Ratio
61 | CCc1cc(=O)c2ccc(OC(C)C)c(COC(=O)c3cc(OC)c(OC)c(OC)c3)c2o1 | 503
62 | CCc1cc(=O)c2ccc(OC)c(COC(=O)Cc3cc(OC)c(OC)c(OC)c3)c2o1 | 54
63 | CCc1cc(=O)c2ccc(OC)c(COC(=O)c3ccc(C#N)cc3)c2o1 | 8
64 | CCCCCc1ccc(C(=O)OCc2c(OC)ccc3c(=O)cc(CC)oc23)cc1 | 173
65 | CCc1cc(=O)c2ccc(OC)c(COC(=O)c3ccc(F)cc3)c2o1 | 53
66 | CCc1cc(=O)c2ccc(OC)c(COC(=O)c3cccc(OC)c3)c2o1 | 147
67 | CCc1cc(=O)c2ccc(OC)c(COC(=O)/C=C/c3ccccc3)c2o1 | 427
68 | CCc1cc(=O)c2ccc(OC)c(COC(=O)/C=C/c3ccc(Cl)cc3)c2o1 | 53
69 | CCOc1ccc2c(=O)cc(CC)oc2c1COC(=O)c1cc(OC)c(OC)cc1OC | 457
70 | CCc1cc(=O)c2ccc(OC)c(COC(=O)c3cc(OC)c(OC)cc3OC)c2o1 | 284
71 | CCc1cc(=O)c2ccc(OC)c(COC(=O)/C=C/c3ccc(OC)cc3)c2o1 | 414
72 | CCc1cc(=O)c2ccc(OC)c(COC(=O)c3cccc(N(C)C)c3)c2o1 | 484
73 | CCCc1ccc(C(=O)OCc2c(OC)ccc3c(=O)cc(CC)oc23)cc1 | 36
74 | CCc1cc(=O)c2ccc(OC)c(COC(=O)c3ccccc3[N+](=O)[O-])c2o1 | 172
75 | CCc1cc(=O)c2ccc(OC(C)C)c(COC(=O)/C=C/c3ccccc3)c2o1 | 685

System: not listed separately
Test: Reversal of multidrug resistance activity in P-gp overexpressing human KB-VIN cells assessed as potentiation of VCR-induced cytotoxicity by measuring reversal ratio at 10 uM incubated for 48 hrs in presence of VCR by MTT assay
Type: functional
Details: not given
Method in brief: as §2

Row | SMILES | Ratio
76 | CCc1cc(=O)c2ccc(OC)c(COC(=O)/C=C/c3ccccc3)c2o1 | 343
77 | CCc1cc(=O)c2ccc(OC)c(COC(=O)c3cc(OC)c(OC)cc3OC)c2o1 | 579
78 | CCc1cc(=O)c2ccc(OC)c(COC(=O)/C=C/c3ccc(OC)cc3)c2o1 | 420
79 | CCc1cc(=O)c2ccc(OC)c(COC(=O)c3cccc(N(C)C)c3)c2o1 | 234
80 | CCc1cc(=O)c2ccc(OC(C)C)c(COC(=O)/C=C/c3ccccc3)c2o1 | 466

System: not listed separately
Test: Reversal of multidrug resistance activity in human A2780/CDDP cells assessed as potentiation of CDDP-induced cytotoxicity by measuring reversal ratio at 10 uM incubated for 48 hrs in presence of CDDP by MTT assay
Type: functional
Details: not given
Method in brief: as §2

Row | SMILES | Ratio
81 | CCc1cc(=O)c2ccc(OC(C)C)c(COC(=O)c3cc(OC)c(OC)c(OC)c3)c2o1 | 0.99
82 | CCOc1ccc2c(=O)cc(CC)oc2c1COC(=O)c1cc(OC)c(OC)cc1OC | 0.88
83 | CCc1cc(=O)c2ccc(OC)c(COC(=O)c3cccc(N(C)C)c3)c2o1 | 0.81
84 | CCc1cc(=O)c2ccc(OC(C)C)c(COC(=O)/C=C/c3ccccc3)c2o1 | 0.81

System: not listed separately
Test: Cytotoxicity against human KB-VIN cells assessed as reduction in cell viability at 10 uM incubated for 48 hrs by MTT assay
Type: cell-based
Details: not given
Method in brief: as §1, with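 “h. A2780/T and KB-VIN were grown in DMEM/F12 with 10% FBS, and HUVEC, HOSEC and T29 in RPMI-1640 with 10% FBS, all at 37 °C under 5% CO₂.” for “h.”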

Row | SMILES | Activity
85 | CCc1cc(=O)c2ccc(OC)c(COC(=O)/C=C/c3ccccc3)c2o1 | Non-Toxic
86 | CCc1cc(=O)c2ccc(OC)c(COC(=O)c3cc(OC)c(OC)cc3OC)c2o1 | Non-Toxic
87 | CCc1cc(=O)c2ccc(OC)c(COC(=O)/C=C/c3ccc(OC)cc3)c2o1 | Non-Toxic
88 | CCc1cc(=O)c2ccc(OC)c(COC(=O)c3cccc(N(C)C)c3)c2o1 | Non-Toxic
89 | CCc1cc(=O)c2ccc(OC(C)C)c(COC(=O)/C=C/c3ccccc3)c2o1 | Non-Toxic
